According to ChEMBL document CHEMBL3734708, “Synthesis, cytotoxicity and antiviral evaluation of new series of imidazo[4,5-g]quinoline and pyrido[2,3-g]quinoxalinone derivatives” (Eur J Med Chem, 2015):
pEC50, pIC50: −log10 of the molar value.

Assays:
[1] = Inhibition of BVDV RNA-dependent RNA polymerase pre-incubated for preincubated for 30 mins before GTP addition and measured after 120 mins by fluorescence based microplate reader assay; set-up: species or system Bovine viral diarrhea virus 1
Summary of the method: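 His-tagged BVDV NS5BΔ24 (C-terminal 24 residues deleted) from E. coli, Ni-NTA purified, 500 ng/reaction. Assay uses poly(rC) 10 µg/mL template, oligo(rG)12 0.1 µg/mL primer and 80 µM GTP. Buffer is 20 mM Tris pH 7.0, 5 mM MgCl2, 25 mM NaCl, 1 mM DTT, 5% DMSO. Threefold compound dilutions, 30 min RT preincubation, 120 min at 37 °C, EDTA stop. Product read by PicoGreen fluorescence (ex 480/em 520), as % residual activity.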

[2] = Cytotoxicity against human MT4 cells assessed as reduction in cell proliferation after 96 hrs by MTT assay; format: cell-based
Summary of the method: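 MT-4 cells in exponential growth seeded at 1 × 10^5 cells/mL in RPMI-1640 with 10% FBS and penicillin/streptomycin. Cultured with serial compound dilutions at 37 °C, 5% CO2. MTT viability after 96 h. CC50 by linear regression against untreated controls. Mean of three independent determinations.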

[3] = test system: Human immunodeficiency virus 1; test: Antiviral activity against HIV-1 3B infected in human MT4 cells assessed as protection against virus-induced cytopathic effect after 4 days by MTT assay; format: functional, organism-based; conditions: Human immunodeficiency virus 1, 3B, MT4, 96 h
Summary of the method: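 MT-4 cells (1 × 10^4/well in RPMI) with or without serial compound dilutions, infected with HIV-1 at 100 CCID50 (m.o.i. 0.01). After 4 days at 37 °C, protection from cytopathogenicity read by MTT. EC50 by linear regression versus untreated controls; mean of three independent determinations.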

[4] = Cytotoxicity against MDBK cells assessed as reduction in cell viability after 72 hrs by MTT assay; format: cell-based, Bos taurus; conditions: cattle
Summary of the method: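 MDBK cells seeded at 6 × 10^5 cells/mL in MEM-E with L-glutamine, 1 mM sodium pyruvate, kanamycin and 10% horse serum. Mock-infected cultures held with serial compound dilutions at 37 °C, 5% CO2. MTT viability read after 72 h. 50% cytotoxic concentration from linear regression as % of untreated controls. Three independent determinations.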

[5] = test system: Bovine viral diarrhea virus 1; test: Antiviral activity against BVDV NADL ATCC VR-534 infected in MDBK cells assessed as protection against virus-induced cytopathic effect after 3 or 4 days by MTT assay; format: functional, organism-based; conditions: Bovine viral diarrhea virus isolates and strains, NADL ATCC VR-534, MDBK
Summary of the method: (§1)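 BHK-21 (YFV, Reo-1) or MDBK (BVDV) cells seeded at 5 × 10^4 or 3 × 10^4 cells/well and grown overnight to confluence. Monolayers infected at m.o.i. 0.01 in maintenance medium (MEM-Earle, 0.5% inactivated FBS). Serial compound dilutions added 2 h after infection; 37 °C for 3-4 days. Viability read by MTT. EC50 by linear regression versus untreated controls; mean of three determinations.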

[6] = Cytotoxicity against BHK21 cells assessed as reduction in cell viability after 72 hrs by MTT assay; format: cell-based, Mesocricetus auratus, BHK-21; conditions: hamster
Summary of the method: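 BHK cells seeded at 1 × 10^6 cells/mL in MEM-E with L-glutamine, 1 mM sodium pyruvate, kanamycin and 10% FBS. Mock-infected cells exposed to serial dilutions of compound at 37 °C, 5% CO2, run in parallel with the antiviral assays. Viability by MTT at 72 h. CC50 by linear regression vs untreated controls. Mean of three independent determinations.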

Yellow fever virus = test: Antiviral activity against YFV 17-D vaccine (Stamaril Pasteur J07B01) infected in BHK21 cells assessed as protection against virus-induced cytopathic effect after 3 or 4 days by MTT assay; format: functional, organism-based; conditions: BHK-21; summary of the method: as §1
[7] = test system: Mammalian orthoreovirus 1; test: Antiviral activity against Reovirus 1 ATCC VR- 214 infected in BHK21 cells assessed as protection against virus-induced cytopathic effect after 3 or 4 days by MTT assay; format: functional, cell-based; conditions: Mammalian orthoreovirus 1, ATCC VR- 214, BHK-21; summary of the method: as §1
[8] = Cytotoxicity against african green monkey Vero 76 cells assessed as reduction in cell viability after 48 to 96 hrs by MTT assay; format: cell-based; conditions: chlorocebus sabaeus
Summary of the method: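 Vero-76 cells plated at 4 × 10^5 cells/mL in D-MEM with L-glutamine, kanamycin and 10% FBS. Incubated with serial dilutions of test compounds at 37 °C, 5% CO2 for 48-96 h. Viability by MTT. CC50 by linear regression relative to untreated cells. Mean of three independent runs.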

Coxsackievirus B5 = test: Antiviral activity against CVB-5 virus Faulkner ATCC VR-185 infected in african green monkey Vero-76 cells after 3 days by plaque reduction assay; format: functional, organism-based; conditions: Enterovirus B, Faulkner ATCC VR-185, Vero 76, 72 h
[9] = test system: Human poliovirus 1 strain Sabin; test: Antiviral activity against Human poliovirus 1 strain Sabin 1 virus infected in african green monkey Vero-76 cells after 2 days by plaque reduction assay; format: functional, organism-based; conditions: Enterovirus C, 1, Vero 76, 48 h
[10] = test system: Respiratory syncytial virus; test: Antiviral activity against RSVA2 ATCC VR-1540 infected in african green monkey Vero-76 cells after 5 days by plaque reduction assay; format: functional, organism-based; conditions: human respiratory syncytial virus, A2 ATCC VR-1540, Vero 76, 120 h
[11] = test system: Vesicular stomatitis virus; test: Antiviral activity against VSV Indiana ATCC VR-158 infected in african green monkey Vero-76 cells after 2 days by plaque reduction assay; format: functional, organism-based; conditions: Indiana ATCC VR-158, Vero 76, 48 h
Vaccinia virus = test: Antiviral activity against VV Elstree ATCC VR-1549 infected in african green monkey Vero-76 cells after 3 days by plaque reduction assay; format: functional, organism-based; conditions: Orthopoxvirus vaccinia, Elstree ATCC VR-1549, Vero 76, 72 h
Human alphaherpesvirus 1 = test: Antiviral activity against HSV-1 KOS ATCC VR- 1493 infected in african green monkey Vero-76 cells after 3 days by plaque reduction assay; format: functional, organism-based; conditions: Human alphaherpesvirus 1, KOS ATCC VR1493, Vero 76, 72 h
[12] = Selectivity index, ratio of CC50 for human GS4.1 cells to EC50 for Hepatitis C virus genotype 1b replicon infected in human GS4.1 cells; format: toxicity, cell-based; conditions: read-out: Ratio CC50/EC50
Summary of the method: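 Replicon GS4.1 cells 7.5 × 10^3/well with twofold dilutions (top 75 µM), 72 h at 37 °C. Replication measured by NS4A ELISA (anti-NS4A A-236, peroxidase conjugate, phenylenediamine, A492), with EC50 by four-parameter sigmoidal fit. CC50 from CellTiter 96 AQueous One in the same cells. Index taken as CC50/EC50.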

[13] = Selectivity index, ratio of CC50 for MDBK cells to EC50 for BVDV infected in MDBK cells
Hepatitis C virus = test: Antiviral activity against Hepatitis C virus genotype 1b replicon infected in human GS4.1 cells assessed as protection against virus-induced cytopathic effect after […] by ELISA; format: functional, organism-based, Hepacivirus hominis
Summary of the method: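 Huh-7 cells carrying the genotype 1b replicon (GS4.1) seeded at 7.5 × 10^3 cells/well in twofold serial compound dilutions (top 75 µM). Replicon-free Huh-7 served as negative control. 72 h at 37 °C. Fixed in acetone-methanol; NS4A ELISA with mouse monoclonal A-236, peroxidase anti-mouse IgG and phenylenediamine; absorbance at 492 nm. EC50 by four-parameter sigmoidal regression of % inhibition.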

[14] = Cytotoxicity against human GS4.1 cells assessed as reduction in cell viability after 72 hrs by Cell Titer 96 aqueous one solution cell proliferation assay; format: cell-based
Summary of the method: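 GS4.1 cells (Huh-7 carrying an HCV genotype 1b replicon, grown with 0.5 mg/mL G418) seeded at 7.5 × 10^3 cells/well with twofold serial dilutions, top 75 µM. Incubated 72 h at 37 °C, 5% CO2. Viability by CellTiter 96 AQueous One. CC50 from % cytotoxicity vs concentration.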

| SMILES | pIC50 [1] | CC50 at 96 h [2] | pEC50 [3] | CC50 at 72 h [4] | pEC50 [5] | CC50 at 72 h [6] | pEC50 (Yellow fever virus) | pEC50 [7] | CC50 [8] | pEC50 (Coxsackievirus B5) | pEC50 [9] | pEC50 [10] | pEC50 [11] | pEC50 (Vaccinia virus) | pEC50 (Human alphaherpesvirus 1) | selectivity ratio [12] | Ratio CC50/EC50 [13] | pEC50 (Hepatitis C virus) | CC50 at 72 h [14] |
| --- | --- | --- | --- | --- | --- | --- | --- | --- | --- | --- | --- | --- | --- | --- | --- | --- | --- | --- | --- |
| COc1nc2cc3cccnc3c(Cl)c2nc1-c1cccs1 | 6.19 | > 100 µM | < 4.00 | > 100 µM | 5.89 | > 100 µM | < 4.00 | < 4.00 | > 100 µM | < 4.00 | < 4.00 | < 4.00 | < 4.00 | < 4.00 | < 4.00 | – | – | – | – |
| O=c1[nH]c2cc3cccnc3c(Cl)c2nc1Cc1ccccc1 | – | – | < 4.82 | > 100 µM | 5.59 | > 100 µM | < 4.00 | < 4.00 | 88 µM | < 4.06 | < 4.06 | < 4.06 | < 4.06 | < 4.06 | < 4.06 | 1 | >34 | < 4.19 | – |
| O=c1[nH]c2cc3cccnc3c(Cl)c2nc1-c1cccs1 | – | > 100 µM | < 4.00 | > 100 µM | 5.22 | > 100 µM | < 4.00 | < 4.00 | > 100 µM | < 4.00 | < 4.00 | < 4.00 | < 4.00 | < 4.00 | < 4.00 | 3 | >16 | 5.12 | 21 µM |
| O=c1[nH]c2cc3cccnc3c(Cl)c2nc1-c1ccccc1 | – | 61 µM | < 4.21 | > 100 µM | 5.30 | > 100 µM | < 4.00 | < 4.00 | > 100 µM | < 4.00 | < 4.00 | < 4.00 | < 4.00 | < 4.00 | < 4.00 | 1 | >20 | < 4.96 | – |
